# Bioassay records: PubChem BioAssay, several laboratories
# aSyn UTR inh – MLPCN primary screen, SNCA 5' untranslated region; alpha-synuclein 5'UTR reporter, inhibitor activity; hit rate 0.82% among 300,000; inhibition, % (tested at 7.5 µM); in the data active means inhibition above about 60%; inconclusive means no clear call, values can overlap the other calls;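 further: H4 neuroglioblastoma cells stably carrying SNCA 5'UTR luciferase fusion; 0% = DMSO wells and 100% = positive control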
# CSC inhib – cancer stem cell inhibition; AID 2717; inhibition, % at 7.5 µM; hit rate 1.1% among 300,000; cancer stem cell-like cells viability, luminescence; in the data active means inhibition above about 75%; inconclusive means no clear call, values can overlap the other calls; tested in HMLE shEcad cells
# T cruzi repl – T. cruzi replication inhibition; inhibition, % (no concentration beside the values); hit rate 1.4% among 300,000; T. cruzi beta-gal in NIH3T3, luminescence, 90 h; AID 1885;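 active means mean inhibition across valid replicates above about 55%, limit read from the data; inconclusive means mean below that limit but half or more replicates reach it; inactive means mean below it, under half of replicates reach it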;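 further: signal also drops with host cell toxicity which is not excluded here; 0% = plate median of DMSO wells and 100% = zero luminescence signal; higher percent means less beta-gal luminescence so fewer parasites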
#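 System: Mouse NIH/3T3 fibroblasts infected with β-gal-expressing T. cruzi Tulahuen C4 | Quantity: NIH/3T3 cells, 5,000 per well | Reagent: 5000 reporter trypomastigotes per well | Dosing: Compound pinned at 50 nL/well, DMSO | Schedule: 3 h host attachment, then at least 90 h co-culture | Detection: GalScreen luminescence, 60 min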
# SKKanGAS inh – blocks kanamycin growth of S. pyogenes SKKanGAS strain; BacTiter-Glo, 6 h; inhibition, % at 7.5 µM; hit rate 1.3% among 300,000; AID 1662;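 active means mean replicate score, as percent of positive control median, at least 50; inconclusive means mean below 50 but one replicate at or above 50; inactive means mean and every replicate below 50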;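 further: strain carries kanamycin resistance gene driven by streptokinase promoter and grows in 40 µg/ml kanamycin; loss of luminescence reflects streptokinase promoter inhibition or plain growth inhibition; 0% = median of DMSO wells and 100% = positive control at its reference dose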
# Mdm2-MdmX inh – inhibitors of human Mdm2/MdmX interaction. SaOS-2 split-luciferase Mdm2/MdmX complementation, luminescence. inhibition, % at 8 µM. hit rate 3% among 330,000. AID 485346;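 active means inhibition of at least 50% at 8 µM in the primary screen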
# Target sequence (O15151 whole entry, looked up): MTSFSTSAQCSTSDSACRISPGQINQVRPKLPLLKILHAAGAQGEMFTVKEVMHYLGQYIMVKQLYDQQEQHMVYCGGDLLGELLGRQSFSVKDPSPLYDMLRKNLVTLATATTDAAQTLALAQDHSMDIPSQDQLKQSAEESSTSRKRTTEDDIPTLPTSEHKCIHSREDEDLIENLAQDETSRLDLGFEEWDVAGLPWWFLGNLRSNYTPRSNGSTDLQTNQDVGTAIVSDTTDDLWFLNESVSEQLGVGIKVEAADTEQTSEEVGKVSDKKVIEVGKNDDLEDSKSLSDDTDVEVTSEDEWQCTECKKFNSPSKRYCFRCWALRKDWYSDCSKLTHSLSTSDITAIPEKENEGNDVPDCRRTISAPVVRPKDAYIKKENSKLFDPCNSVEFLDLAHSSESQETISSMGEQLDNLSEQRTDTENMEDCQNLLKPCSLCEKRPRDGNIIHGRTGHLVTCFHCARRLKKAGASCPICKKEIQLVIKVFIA
# Target sequence (Q00987 whole entry, looked up): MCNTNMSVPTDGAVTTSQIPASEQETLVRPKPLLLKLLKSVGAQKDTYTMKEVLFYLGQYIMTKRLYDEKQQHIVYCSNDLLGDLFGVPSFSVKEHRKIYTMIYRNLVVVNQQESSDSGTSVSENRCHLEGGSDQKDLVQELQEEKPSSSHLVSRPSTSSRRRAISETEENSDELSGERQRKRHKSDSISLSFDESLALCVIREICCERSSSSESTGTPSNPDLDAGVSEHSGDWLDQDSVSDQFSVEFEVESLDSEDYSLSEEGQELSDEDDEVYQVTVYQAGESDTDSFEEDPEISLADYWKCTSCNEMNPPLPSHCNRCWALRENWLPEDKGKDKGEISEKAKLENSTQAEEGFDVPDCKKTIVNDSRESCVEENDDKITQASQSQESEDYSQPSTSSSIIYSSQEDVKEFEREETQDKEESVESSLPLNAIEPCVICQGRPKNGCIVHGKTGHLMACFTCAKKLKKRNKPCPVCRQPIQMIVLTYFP
# * hit, by the source's call; ? = inconclusive; . = no result shown. Only some compounds are listed: those with a hit (about 5.4% of all), similar ones and a draw of the others.
SMILES,aSyn UTR inh,CSC inhib,T cruzi repl,SKKanGAS inh,Mdm2-MdmX inh
Cc1c(C=C2C(=O)N(C)C(=S)N(C)C2=O)c2ccccc2n1CC(=O)NCC1CCCO1 (stereo not drawn),.,-4.1,.,.,20.9
CCCCn1c(=O)c(C(=O)Nc2ncccc2C)c(O)c2ccccc21,35.2,8.3,6.6,107.1*,25.9
CN(C)C1C(=O)C(C(N)=O)=C(O)C2(O)C(=O)C3=C(O)c4c(O)cccc4C(C)(O)C3C(O)C12 (stereo not drawn),20.2,0.0,-4.6,105.0*,14.8
CCCCn1c(=O)c(C(=O)Nc2ccccc2)c(O)c2ccccc21,-29.5,44.9,-5.3,-6.5,4.3
CCCC12CN3CC(CCC)(CN(C1)C3c1ccccn1)C2=O (stereo not drawn),11.1,-15.3,-13.1,74.9*,18.3
Cc1nn(CC(=O)N2CCC3(CC2)OCCO3)c(=O)c2cc3ccccc3n12,-9.8,-6.1,-0.5,-3.7,35.1
O=C(CCc1ccccc1)N1C[C@H]2C[C@@H](C1)c1cccc(=O)n1C2,25.3,-10.1,-16.6,-1.2,0.7
CN1CCN(C(=O)COc2ccc(S(=O)(=O)Nc3ccc(F)cc3)cc2)CC1,2.6,36.2,66.3*,-9.8,-12.3
COC(=O)CSC1=NN1c1cc(C)nc(N)n1,-45.2,-7.3,-5.1,0.9,0.4
COCCCNC(=O)c1c(NC(=O)c2ccco2)n(Cc2ccccc2)c2nc3ccccc3nc12,17.0,.,22.8,27.5,41.1
O=C(/C=C/c1c[nH]c2ccccc12)c1c(O)n(CCc2ccccc2)c(=O)[nH]c1=O,25.9,16.2,-16.5,85.3*,23.0
CCCCCn1c(=O)c(C(=O)Nc2nc(CC(=O)OCC)cs2)c(O)c2ccccc21,2.9,-7.9,23.6,71.0*,3.2
CCCCCn1c(=O)c(C(=O)Nc2ccccc2S(N)(=O)=O)c(O)c2ccccc21,68.8*,5.8,68.6*,42.8,42.3
COc1ccc2c(c1OC)CN1CCc3cc4c(cc3C1C2)OCO4 (stereo not drawn),-26.0,-4.0,57.9*,4.8,14.4
CC(C)(C)c1ccc(CSc2cnn(C(C)(C)C)c(=O)c2Cl)cc1,100.8*,32.5,-11.6,59.4*,13.2
CCCCCn1c(=O)c(C(=O)Nc2ccccc2C)c(O)c2ccccc21,-82.7,0.8,-1.2,-2.4,25.3
C1CCC2S[C@H]3CCCCC3NC2C1 (stereo partly drawn),8.8,-12.0,-27.1,1.7,15.5
CCCCCCn1c(=O)c(C(=O)Nc2ncccc2C)c(O)c2ccccc21,30.8,6.3,8.0,94.2*,4.6
Cc1ccccc1CN1CCCN(Cc2ccc(Cl)cc2)S1(=O)=O,-16.8,.,3.9,62.8*,-33.3
CC(=O)OC1=CC[C@H]2[C@@H]3CC[C@H]4C[C@H](OC(C)=O)[C@@H](OC(C)=O)C[C@]4(C)[C@H]3CC[C@]12C,.,-12.1,.,.,10.4
COCCNC(=O)c1c(NC(=O)c2ccc(Br)o2)n(Cc2ccccc2)c2nc3ccccc3nc12,-16.2,13.9,-3.2,61.3*,-2.2
Cc1ccc(N2C(=O)NC(=O)/C(=C\C=C\c3ccco3)C2=O)cc1,-92.5,79.4*,-23.2,1.2,0.8
CNC(=O)Oc1ccc(-c2cn3cc(C)ccc3n2)cc1,75.5*,10.5,-29.3,4.6,-18.1
CNC(=O)Oc1cccc(-c2cn3cc(Cl)ccc3n2)c1,?,15.6,4.0,6.0,-221.5
CCOC(=O)c1c(N)n(CCCOC(=O)c2ccco2)c2nc3ccccc3nc12,114.3*,19.9,0.8,8.0,43.4
SMILES,aSyn UTR inh,CSC inhib,T cruzi repl,SKKanGAS inh,Mdm2-MdmX inh
O=C(/C=C/c1ccc2c(c1)OCO2)c1c(O)n(CCC2=CCCCC2)c(=O)[nH]c1=O,.,84.2*,.,.,.
Cc1cccc(N2C(=O)NC(=O)/C(=C\C=C\c3ccco3)C2=O)c1,-130.6,?,-31.7,-14.4,27.0
N#CC(Br)Br,.,0.7,.,.,20.5
CCCCn1c(=O)c(C(=O)Nc2nnc(C(C)C)s2)c(O)c2ccccc21,-0.7,26.8,-1.7,94.8*,11.4
CCc1ccc(NC2=NCCCS2)cc1,-26.0,-6.9,44.4,-2.1,16.1
Cc1ccc(CN2CCCN(Cc3ccc(Cl)cc3)S2(=O)=O)cc1,6.0,.,-1.0,22.9,10.0
Cc1nc2ccccc2c(=O)n1-c1ccc(Br)cc1[N+](=O)[O-],-13.5,-2.3,-14.9,8.9,8.4
C=C(C)[C@H]1CN[C@H](C(=O)O)[C@H]1CC(=O)O,7.3,-3.8,-17.0,-4.6,-46.1
O=C1NC(=O)N(c2ccccc2)C(=O)/C1=C/C=C/c1ccco1,-135.8,88.2*,-17.5,-4.4,-6.6
CC[C@@H](CO)C1CC2NC3CC4(c5ccccc5N(C)[C@@H]24)C(O)C31 (stereo partly drawn),-26.9,-4.4,-5.3,3.4,0.9
